Reference: ChEMBL document CHEMBL1127369, “Synthesis and structure-activity relationships of peptidyl alpha-keto heterocycles as novel inhibitors of prolyl endopeptidase” (J Med Chem, 1994)

Molecular target: Prolyl endopeptidase (Sus scrofa, UniProt P23687)
Assay: In vitro inhibitory activity against prolyl endopeptidase (PEP)
How it was run: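 Pig kidney PEP, partially purified. Substrate Z-Gly-Pro-p-nitroanilide at 0.26 mM in dioxane with 0.2 M phosphate buffer. Inhibitor is added in DMSO over a range of concentrations, then enzyme (0.05 units/mL). Incubation 20 min at 37 °C, with p-nitroaniline read at 405 nm. IC50 (n = 3-6) is estimated from the inhibitor concentration vs activity curve.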

Prolyl endopeptidase, sequence (P23687 whole entry): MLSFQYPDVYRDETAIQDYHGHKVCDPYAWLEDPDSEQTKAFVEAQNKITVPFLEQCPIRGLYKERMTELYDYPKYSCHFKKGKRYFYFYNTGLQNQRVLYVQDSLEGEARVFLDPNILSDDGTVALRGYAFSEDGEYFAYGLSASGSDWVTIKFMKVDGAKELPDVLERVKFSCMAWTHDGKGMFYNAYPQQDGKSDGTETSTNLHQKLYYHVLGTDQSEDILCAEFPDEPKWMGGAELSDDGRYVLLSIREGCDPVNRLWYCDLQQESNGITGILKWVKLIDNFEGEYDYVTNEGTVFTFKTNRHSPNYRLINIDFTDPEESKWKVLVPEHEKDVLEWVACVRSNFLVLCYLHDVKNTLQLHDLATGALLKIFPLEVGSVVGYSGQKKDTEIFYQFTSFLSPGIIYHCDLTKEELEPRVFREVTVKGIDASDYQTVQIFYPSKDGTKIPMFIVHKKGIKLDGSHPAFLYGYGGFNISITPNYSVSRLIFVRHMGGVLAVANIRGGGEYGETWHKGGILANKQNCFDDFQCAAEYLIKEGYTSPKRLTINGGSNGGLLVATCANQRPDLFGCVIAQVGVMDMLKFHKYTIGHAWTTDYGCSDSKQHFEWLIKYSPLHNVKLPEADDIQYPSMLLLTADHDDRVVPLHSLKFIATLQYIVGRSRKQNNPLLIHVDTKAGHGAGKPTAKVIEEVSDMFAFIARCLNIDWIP

Row | Structure (SMILES) | IC50 [nM]
1 | O=C(c1cncs1)[C@@H]1CCCN1C(=O)[C@@H]1CCCN1C(=O)CCCc1ccccc1 | 1090
2 | O=C(c1ccc[nH]1)[C@@H]1CCCN1C(=O)[C@@H]1CCCN1C(=O)CCCc1ccccc1 | 21300
3 | O=C(c1ncc[nH]1)[C@@H]1CCCN1C(=O)[C@@H]1CCCN1C(=O)CCCc1ccccc1 | 9
4 | O=C(c1cccnc1)[C@@H]1CCCN1C(=O)[C@@H]1CCCN1C(=O)CCCc1ccccc1 | 2290
5 | O=C(c1ccccn1)[C@@H]1CCCN1C(=O)[C@@H]1CCCN1C(=O)CCCc1ccccc1 | 6.9
6 | O=C(c1cscn1)[C@@H]1CCCN1C(=O)[C@@H]1CCCN1C(=O)CCCc1ccccc1 | 6.2
7 | O=C([C@@H]1CCCN1C(=O)CCCc1ccccc1)N1CCCC1C(O)c1nccs1 (some centres not stated) | 16100
8 | O=C(c1cccs1)[C@@H]1CCCN1C(=O)[C@@H]1CCCN1C(=O)OCc1ccccc1 | 2020
9 | O=C(c1cccs1)[C@@H]1CCCN1C(=O)[C@@H]1CCCN1C(=O)CCCc1ccccc1 | 1260
10 | O=C(c1cncnc1)[C@@H]1CCCN1C(=O)[C@@H]1CCCN1C(=O)CCCc1ccccc1 | 61
11 | CCOC(=O)C(=O)C1CCCN1C(=O)[C@@H]1CCCN1C(=O)CCCc1ccccc1 (some centres not stated) | 10.3
12 | O=C(c1nccs1)C1CCCN1C(=O)C1CCCN1C(=O)OCc1ccccc1 (configuration not stated) | 8.5

These reach a lower IC50. Values come first.

Row | IC50 [nM] | Structure (SMILES)
13 | 4 | O=C(c1nc2ccccc2s1)[C@@H]1CCCN1C(=O)[C@@H]1CCCN1C(=O)CCCc1ccccc1
14 | 5 | O=C(c1nc2ccccc2s1)[C@@H]1CCCN1C(=O)[C@@H]1CCCN1C(=O)OCc1ccccc1
15 | 5.6 | O=C(c1nc2ccccc2o1)[C@@H]1CCCN1C(=O)[C@@H]1CCCN1C(=O)CCCc1ccccc1
16 | 3.8 | O=C(C1=NCCS1)[C@@H]1CCCN1C(=O)[C@@H]1CCCN1C(=O)CCCc1ccccc1
17 | 5.5 | O=C(c1nc2ncccc2o1)[C@@H]1CCCN1C(=O)[C@@H]1CCCN1C(=O)CCCc1ccccc1
